Hits are enriched below; roughly 1.8% of the tested compounds scored in any of these assays.
Ins promoter up: MIN6 insulin promoter up-regulation; MIN6 insulin promoter-GFP reporter, high-content imaging; active compounds read high; z-score at 5 µM; 0.3% of 190,000 active; AID 1625;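 active = z-score above 3 at 5 µM with at least 500 cells counted in the well; inconclusive = wells under 500 cells, flagged as cytotoxic or low count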
Autophagy mod: alters autophagy in cells | AID 463193 | MEF GFP-LC3 puncta imaging; test concentration mostly 10 µM | calls only at 10 µM (by protocol) | 0.98% of 190,000 active;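 active = percentage of spot-positive cells more than 3 SD above its plate mean, without a fluorescence outlier flag or 80% toxicity; inconclusive = no clear call, values can overlap the other calls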;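 also: spot-positive cell cutoff set from DMSO-treated cells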
TNAP inh no acc: inhibitors of human TNAP without phosphate acceptor | AID 1012 | 0.26% of 200,000 active | inhibition, % at 20 µM | purified TNAP, CDP-star luminescence, 30 min | P05186;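 active = tissue-nonspecific alkaline phosphatase inhibition above about 50% at 20 µM in the single-dose screen, limit read from the data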;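 also: 0% = DMSO negative control and 100% = EDTA positive control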
Target sequence (P05186 whole entry, looked up): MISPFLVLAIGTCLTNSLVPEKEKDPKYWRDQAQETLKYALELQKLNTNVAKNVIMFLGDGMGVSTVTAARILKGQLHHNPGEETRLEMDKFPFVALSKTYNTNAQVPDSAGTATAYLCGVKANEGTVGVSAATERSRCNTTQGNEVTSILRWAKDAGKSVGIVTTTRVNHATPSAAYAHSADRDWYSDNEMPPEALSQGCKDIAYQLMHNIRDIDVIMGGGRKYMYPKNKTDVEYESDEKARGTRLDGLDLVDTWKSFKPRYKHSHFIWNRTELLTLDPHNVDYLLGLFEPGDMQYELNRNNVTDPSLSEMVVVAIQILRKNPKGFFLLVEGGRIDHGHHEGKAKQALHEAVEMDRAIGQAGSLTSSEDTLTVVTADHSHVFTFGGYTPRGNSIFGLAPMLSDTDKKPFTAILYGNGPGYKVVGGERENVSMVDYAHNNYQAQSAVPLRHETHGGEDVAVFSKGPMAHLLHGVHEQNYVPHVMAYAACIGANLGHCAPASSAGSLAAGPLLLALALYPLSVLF
TNAP act hiacc: TNAP (human) activation, high acceptor. 200,000 tested, under 10 active. activation factor at 20 µM. purified TNAP, CDP-star luminescence, 1 M DEA, 30 min; active compounds read high; 0 = EDTA background, 1 = DMSO-only activity;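 active = activation factor at least 2 at 20 µM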
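Dosing: 20 µM single point. System: human TNAP. Amount: TNAP 1/800 final. Incubation: 30 min, room temperature. Read-out: TNAP activation factor scaled between EDTA and DMSO control wells. Signal: luminescence from CDP-star hydrolysis. Medium: 1 M DEA, pH 9.8, Mg2+, Zn2+. Control set: EDTA negative control, DMSO positive control.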
TNAP inh hiacc: blocks human TNAP under high phosphate acceptor concentration. P05186. purified TNAP, CDP-star luminescence, 1 M DEA. inhibition, % at 20 µM. 0.03% of 200,000 active. AID 1135;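 active = over 50% inhibition of tissue-nonspecific alkaline phosphatase at 20 µM in the single-dose screen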;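 also: plate controls were DMSO wells for no effect and EDTA-quenched wells as full inhibition for full effect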
NCF1 inh: blocks human p47phox regulatory protein of NADPH oxidases; inhibition, % at 24.7 µM; P14598; p47phox/p22phox peptide binding, fluorescence polarization, 2 h; 0.53% of 220,000 active;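 active = inhibition above about 30%, limit read from the data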;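 also: 0% = p47phox with labelled peptide and 100% = labelled peptide alone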
* hit, by the source's call; i = inactive; ? = inconclusive; nt = no result given; + = active, no number.

SMILES | Ins promoter up | Autophagy mod | TNAP inh no acc | TNAP act hiacc | TNAP inh hiacc | NCF1 inh
Cc1ccc(Cn2c(=N)n(CC(=O)c3ccccc3)c3ccccc32)cc1 | -6.26 | + | -3.6 | 1.1 | -8.1 | -33.7
CC(C)(c1ccccc1)c1ccc(OCC(O)CNC2CCN(Cc3ccccc3)CC2)cc1 (stereo unspecified) | ? | + | -14.6 | 1.1 | -5.9 | 14.8
Cn1cc(CN(CCO)Cc2cccs2)c(-c2ccccc2F)n1 | 0.05 | i | -7.8 | 1.1 | -5.6 | 6.9
CCc1ccc(NC(=O)N(CCN2CCOCC2)Cc2ccc3c(c2)CCCN3CC)cc1 | nt | i | -9.0 | 1.1 | -5.4 | 43.0*
COc1ccc(CCNC(=O)C/C(C)=N/NC(=O)c2ccc(N)cc2)cc1OC | -0.73 | i | 2.7 | 1 | -0.6 | 81.3*
OCCCN=c1cc(-c2ccccc2)oc2ccc(Cl)cc12 | nt | i | -1.7 | 1 | -1.1 | -6.3
O=C(CSc1n[nH]c(-c2ccccc2F)n1)NCC(=O)Nc1ccc(F)c(F)c1F | 1.5 | i | 89.4* | 1 | 1.9 | 2.8
Cc1cccc2cc3c(N)c(C#N)sc3nc12 | 0.14 | i | -22.2 | 1.1 | -7.2 | -52.3
Cc1ccc(C(=O)C2=C(O)C(=O)N(Cc3ccccc3)C2c2cccnc2)o1 (stereo unspecified) | nt | i | -3.7 | 1 | 0.2 | 55.4*
COc1ccc(-c2c(C)n([O-])c3c([n+]2=O)CCCC3)cc1OC | 0.83 | + | 4.5 | 1 | -4.0 | -10.9
CCCCN(C)CCNC(=O)C(NC(=O)C1CCC(C)CC1)C(C)C (stereo unspecified) | 0.8 | i | -16.8 | 1.1 | -5.5 | -18.6
CCN1CCCC(Sc2nc3c([nH]2)c(=S)n(C)c(=O)n3C)C1 (stereo unspecified) | -0.67 | nt | nt | nt | nt | -4.0
COc1ccc(NC(=O)CSc2nc(N)c(C#N)cc2C#N)cc1 | nt | i | 3.9 | 1 | 2.9 | -49.2
CCN(CC)C(=O)CSc1nnc(COc2ccccc2)n1N | nt | i | -1.4 | 1 | 1.3 | -0.9
COc1ccc(N(C(=O)C(C)C)S(=O)(=O)c2cccc3cccnc23)cc1 | 0.05 | i | -16.2 | 1 | -1.7 | 59.3*
Cc1cc(C)c(C)c(S(=O)(=O)N2CCC(C(=O)OCC(=O)N3c4ccccc4NC(=O)C3(C)C)CC2)c1C | 1.12 | i | -2.4 | 1 | -3.4 | -54.9
C=CCNC(=O)CSCc1ccc(Br)cc1 | -0.34 | i | -8.7 | 1 | -0.6 | 12.5
COc1ccc(NC(=S)NC(NC(=O)c2ccccc2Cl)C(Cl)(Cl)Cl)c([N+](=O)[O-])c1 (stereo unspecified) | nt | i | 14.0 | 0.9 | 12.8 | -2.4
CN1C(=O)C2(C(C#N)=C(N)Oc3n[nH]c(-c4ccc(Cl)cc4)c32)c2ccccc21 (stereo unspecified) | 0.62 | i | 0.5 | 1.1 | -6.5 | -4.6
COCCNC(=O)C(c1ccc(C)cc1)N(C(=O)C(=O)NC1CCCC1)c1ccc2c(c1)OCCO2 (stereo unspecified) | nt | i | -7.4 | 1 | -4.8 | -13.1
C/C(=N/NC(=O)CN1CCN(S(=O)(=O)c2ccc(C)cc2)CC1)c1cccc(O)c1 | nt | nt | nt | nt | nt | -9.4
CCOC(=O)/C(=N\Nc1ccc(C(C)=O)cc1)c1csc(Nc2ccccc2)n1 | -0.88 | + | 0.3 | 1 | 3.8 | -12.0
COc1ccc2[nH]cc(CCN=C3SCC(=O)N3C)c2c1 | ? | i | -15.2 | 1 | -4.2 | -11.2
CCCCCCCCCCCCCCCC(O)C(N)CO (stereo unspecified) | nt | i | -4.3 | 1 | -1.1 | 84.3*
O=[N+]([O-])c1ccccc1NC(=S)N/N=C/c1ccc(O)c(O)c1 | -2.13 | i | 84.9* | 0.8 | 20.5 | 2.5
SMILES | Ins promoter up | Autophagy mod | TNAP inh no acc | TNAP act hiacc | TNAP inh hiacc | NCF1 inh
CSc1ccc(S(=O)(=O)Nc2ccc(NC(C)=O)cc2)cc1 | -0.72 | i | -10.8 | 1.1 | -6.2 | -11.4
CC(=O)c1cc(C#N)c(N2CCCC2)nc1C | 0.2 | i | -12.5 | 1.1 | -5.0 | -1.9
COCCCN=C1NN=C(c2cc(C)n(Cc3ccccc3Cl)c2C)CS1 | -0.65 | + | -10.5 | 1 | -0.9 | -4.3
O=C1c2cccc3cccc(c23)C(=O)N1c1ccc2ncccc2c1 | -0.04 | i | -1.3 | 1 | 2.5 | 34.5*
CCCCCc1n[nH]c2c1CCCC2 | 0.25 | nt | nt | nt | nt | 6.1
COc1ccc(C(=O)/C=C/C(=O)N(CC(=O)NC2CCCCC2)Cc2ccccc2)c(O)c1 | ? | i | 4.1 | 0.9 | 5.0 | 30.1*
O=C(COc1ccccc1[N+](=O)[O-])Nc1ccc2c(c1)OCO2 | 0.39 | i | -3.5 | 1 | -1.3 | -2.2
O=C(Nc1nnc(-c2ccccc2F)s1)c1cccnc1 | -0.1 | i | 1.1 | 1 | -4.7 | 73.0*
Cc1ccccc1SCc1noc(C(=O)NC(C)C)c1C(=O)O | 3.02* | i | -7.9 | 1 | -3.0 | -16.4
CCOc1ccccc1NC(=O)C(NCC1(N2CCCCC2)CCCCC1)c1ccccc1 (stereo unspecified) | -1.21 | + | -16.0 | 1 | -2.4 | -0.2
CCCc1[nH]nc2c1C1(C(=O)N(C(C)C)c3ccccc31)C(C#N)=C(N)O2 (stereo unspecified) | -0.39 | + | -4.1 | 1 | -1.2 | -4.0
Nc1c(C(=O)NCCc2ccc(Cl)cc2)sc2ccc(S(=O)(=O)N3CCCCC3)cc12 | -0.08 | i | 10.2 | 1 | 1.6 | -5.5
C=CCN=c1scc(C)n1/N=C/c1ccc(O)c(O)c1 | -0.63 | i | 77.2* | 0.9 | 7.5 | 5.2
NC(=O)C1CCN(Cc2nc3ccccc3c(=O)[nH]2)CC1 | 0.19 | i | -2.9 | 1 | -4.2 | 33.5*
CCOC(=O)C1(CCc2ccccc2)CCN(C(=O)[C@@H]2C[C@@H](C)NC(=S)N2)CC1 | 0.57 | i | 6.8 | 1 | 1.9 | -0.5
CCOc1ccccc1NC(=S)N(CCC(C)C)C1CCN(C(C)=O)CC1 | -0.18 | i | -4.7 | 1 | -2.7 | 2.7
COc1ccc2oc(C(=O)c3ccccc3)c(NC(=O)CN3CCN(C)CC3)c2c1 | -2.17 | + | -3.6 | 1 | -4.5 | -12.4
Nc1n[nH]c(-c2ccccc2)n1 | 0.23 | i | 35.4 | 1 | -3.3 | -16.9
COc1ccccc1N1CCc2c(C)nc3c(OC)cccc3c21 | -0.71 | i | 4.4 | 1 | -1.1 | -9.3
CCN(CC)S(=O)(=O)c1cccc(N=Nc2c(O)c3ccccc3oc2=O)c1 | 0.23 | nt | nt | nt | nt | -18.1
OCCNc1nc(-c2ccccc2)c2cc(Cl)ccc2n1 | nt | + | -14.5 | 1.1 | -8.8 | -0.8
CCOc1ccccc1NC(=O)C(OC(=O)C1CC1)c1ccccc1 (stereo unspecified) | -0.86 | nt | nt | nt | nt | -10.5

Source: PubChem (several laboratories)
